Reference: ChEMBL document CHEMBL1122545, “N2-(4-Substituted-2,6-dichlorophenyl)-N1,N1-dimethylformamidines as antihypertensive and diuretic agents” (J Med Chem, 1984)

Assays:
[1] = system: Rattus norvegicus; experiment: Antihypertensive activity determined as heart rate in SH rats, was reported at a dose of 25 mg/Kg; assay type: functional
Outline: (§1)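 Male SH rats (Okamoto strain), 16 weeks old, dosed orally by gavage with compound dispersed in 3% starch in normal saline at 2 mL/kg. Oral normal saline load, then individual metabolism cages; 0-5 h urine collected, Na+ and K+ measured by flame photometry. Rats redosed at 24 h without the saline load. MABP and HR taken by femoral arterial puncture under local anesthetic 4 h after the second dose.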

[2] = Diuretic activity was determined expressed as volume of urine excreted in mL was reported at a dose of 10 mg/Kg; assay type: ADME; details: in vivo; outline: as §1
[3] = system: Rattus norvegicus; experiment: Diuretic activity was determined in SH rats expressed as K(+) (potassium) excreted in milli equivalents was reported for a duration of 5 hours after administration of a dose of 10 mg/Kg.; assay type: ADME, organism-based, Urine; details: in vivo; outline: as §1
[4] = system: Rattus norvegicus; experiment: Antihypertensive activity in SH rats, and mean arterial blood pressure was reported at a dose of 25 mg/Kg; assay type: functional, Artery; outline: as §1
[5] = system: Rattus norvegicus; experiment: Antihypertensive activity determined as heart rate in SH rats, was reported at a dose of 10 mg/Kg; assay type: functional; outline: as §1
[6] = Diuretic activity was determined expressed as volume of urine excreted in mL was reported at a dose of 25 mg/Kg; assay type: ADME; details: in vivo; outline: as §1
[7] = Diuretic activity was determined expressed as Na+(sodium) excreted in milli equivalents was reported for a duration of 5 hours after administration of a dose of 25 mg/Kg; assay type: ADME, Urine; details: in vivo; outline: as §1
[8] = system: Rattus norvegicus; experiment: Antihypertensive activity in SH rats, and mean arterial blood pressure was reported at a dose of 10 mg/Kg; assay type: functional, Artery; outline: as §1
[9] = system: Rattus norvegicus; experiment: Diuretic activity was determined in SH rats expressed as K(+) (potassium) excreted in milli equivalents was reported for a duration of 5 hours after administration of a dose of 25 mg/Kg.; assay type: ADME, organism-based, Urine; details: in vivo; outline: as §1
[10] = Diuretic activity was determined expressed as Na+(sodium) excreted in milli equivalents was reported for a duration of 5 hours after administration of a dose of 10 mg/Kg; assay type: ADME, Urine; details: in vivo; outline: as §1

Diuretic activity [2]: 14.8 mL | Diuretic activity [3]: 0.48 m equiv | Diuretic activity [6]: 22.5 mL | Diuretic activity [7]: 2.16 m equiv | Diuretic activity [9]: 0.75 m equiv | Diuretic activity [10]: 1.29 m equiv
SMILES: COc1cc(N(C)C)ccc1CNc1cc(Cl)c(/N=C/N(C)C)c(Cl)c1
HR [1]: 270 beats min-1 | MABP [4]: 114 mmHg | HR [5]: 450 beats min-1 | MABP [8]: 132 mmHg
